Experimental data as given in ChEMBL document CHEMBL4480375, “Synthesis and receptor binding of thiophene bioisosteres of potent GluN2B ligands with a benzo[7]annulene-scaffold” (Medchemcomm, 2019).

What was measured:
[1] = target: Sigma non-opioid intracellular receptor 1 (Cavia porcellus, UniProt Q60492); assay: Displacement of [3H]-(+)-pentazocine from sigma1 receptor in guinea pig brain cortex membranes measured after 120 mins by scintillation counting analysis; format: cell membranes
[2] = target: T1, Sigma intracellular receptor 2 (Rattus norvegicus, UniProt Q5U3Y7); assay: Displacement of [3H]di-o-tolylguanidine from sigma2 receptor in rat liver membranes measured after 120 mins by scintillation counting analysis; format: cell membranes
T1 sequence (Q5U3Y7 whole entry): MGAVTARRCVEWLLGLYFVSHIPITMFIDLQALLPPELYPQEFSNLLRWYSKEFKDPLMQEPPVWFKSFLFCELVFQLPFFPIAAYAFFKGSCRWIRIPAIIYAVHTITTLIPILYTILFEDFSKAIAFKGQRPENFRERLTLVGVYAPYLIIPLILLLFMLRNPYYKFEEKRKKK

[3] = target: Glutamate receptor ionotropic, NMDA 2B (Homo sapiens, UniProt Q05586+Q13224); assay: Displacement of [3H]-ifenprodil from GluN2B (unknown origin) expressed in L(tk) cells by radio ligand binding assay; format: cell-based
Summary of the method: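 Mouse L(tk-) cells stably carrying dexamethasone-inducible GluN1a/GluN2B (1:5) were induced for 24 h with 4 μM dexamethasone plus 4 μM ketamine, then sonicated to membranes (about 20 μg protein). […] Filtration and scintillation counting, in duplicate. Ki by Cheng–Prusoff (Kd 7.6 nM), mean ± SEM of n=3.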

[4] = target: T2, Glutamate receptor ionotropic, NMDA 2B (Homo sapiens, UniProt Q13224); assay: Displacement of [3H]-ifenprodil from GluN2B (unknown origin) expressed in mouse L(tk) cells measured after 120 mins by scintillation counting analysis
[5] = target: T2, Glutamate receptor ionotropic, NMDA 2B; assay: Inhibition of GluN2B (unknown origin)

Sequence of Sigma non-opioid intracellular receptor 1 (Q60492 whole entry): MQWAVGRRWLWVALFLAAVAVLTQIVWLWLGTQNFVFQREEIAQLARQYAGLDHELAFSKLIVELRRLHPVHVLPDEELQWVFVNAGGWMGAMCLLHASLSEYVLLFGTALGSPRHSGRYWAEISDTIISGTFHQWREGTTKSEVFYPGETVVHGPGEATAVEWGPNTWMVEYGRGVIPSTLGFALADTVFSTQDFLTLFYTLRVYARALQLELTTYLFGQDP
T2 sequence (Q13224 whole entry): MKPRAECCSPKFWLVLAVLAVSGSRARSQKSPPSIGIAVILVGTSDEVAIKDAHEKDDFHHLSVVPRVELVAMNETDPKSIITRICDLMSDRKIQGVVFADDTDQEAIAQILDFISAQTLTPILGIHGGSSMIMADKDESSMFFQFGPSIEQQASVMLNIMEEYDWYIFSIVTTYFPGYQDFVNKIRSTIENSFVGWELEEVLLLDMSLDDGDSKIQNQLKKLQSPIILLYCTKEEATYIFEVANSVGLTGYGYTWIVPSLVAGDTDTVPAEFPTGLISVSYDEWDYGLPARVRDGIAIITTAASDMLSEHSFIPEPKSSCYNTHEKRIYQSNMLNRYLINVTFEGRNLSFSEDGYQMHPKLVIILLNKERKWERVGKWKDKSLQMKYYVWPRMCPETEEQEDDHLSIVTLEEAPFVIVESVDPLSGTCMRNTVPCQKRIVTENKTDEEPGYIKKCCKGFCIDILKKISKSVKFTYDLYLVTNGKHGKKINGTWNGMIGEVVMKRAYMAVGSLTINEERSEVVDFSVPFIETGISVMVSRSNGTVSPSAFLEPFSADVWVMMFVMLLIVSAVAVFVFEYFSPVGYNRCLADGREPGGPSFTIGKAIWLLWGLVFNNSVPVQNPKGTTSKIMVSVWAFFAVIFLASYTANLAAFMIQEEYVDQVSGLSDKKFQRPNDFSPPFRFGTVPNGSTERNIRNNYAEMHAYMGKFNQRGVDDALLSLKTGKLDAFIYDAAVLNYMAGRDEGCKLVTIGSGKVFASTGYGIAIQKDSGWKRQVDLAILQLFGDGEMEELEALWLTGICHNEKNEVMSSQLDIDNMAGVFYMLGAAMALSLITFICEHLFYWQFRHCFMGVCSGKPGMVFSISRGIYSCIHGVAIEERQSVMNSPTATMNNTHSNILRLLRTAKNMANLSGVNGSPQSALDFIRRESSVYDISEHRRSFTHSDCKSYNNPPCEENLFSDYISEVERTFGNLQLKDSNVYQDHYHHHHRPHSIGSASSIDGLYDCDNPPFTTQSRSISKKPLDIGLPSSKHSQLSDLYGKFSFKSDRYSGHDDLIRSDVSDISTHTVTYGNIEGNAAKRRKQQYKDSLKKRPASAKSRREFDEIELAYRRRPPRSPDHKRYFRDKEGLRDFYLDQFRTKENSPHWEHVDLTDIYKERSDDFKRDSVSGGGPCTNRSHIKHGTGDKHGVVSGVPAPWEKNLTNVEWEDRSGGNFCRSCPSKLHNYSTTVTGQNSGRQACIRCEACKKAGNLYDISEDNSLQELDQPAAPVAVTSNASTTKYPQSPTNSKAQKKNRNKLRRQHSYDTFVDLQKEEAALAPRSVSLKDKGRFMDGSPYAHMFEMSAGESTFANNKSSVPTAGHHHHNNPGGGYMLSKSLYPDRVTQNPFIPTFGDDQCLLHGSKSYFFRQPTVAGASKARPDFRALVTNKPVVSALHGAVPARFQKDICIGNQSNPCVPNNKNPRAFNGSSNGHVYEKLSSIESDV
Sequence of Glutamate receptor ionotropic, NMDA 2B (Homo sapiens, UniProt Q05586+Q13224) (Q13224 whole entry, one chain of several): as the sequence (Q13224 whole entry) above

SMILES | Ki [1] | Ki [2] | Ki [3] | Ki [4] | Ki [5]
Nc1ccc2c(c1)CCC(NCc1ccccc1)CC2 (stereo unspecified) | 470 nM | 770 nM | 128 nM | 128 nM | –
COc1ccc2c(c1)CC[C@H](NCCCc1ccccc1)C[C@@H]2O (relative stereo) | 132 nM | 9.2 nM | – | – | –
c1ccc(CNC2CCc3ccsc3CC2)cc1 (stereo unspecified) | 79 nM | 50 nM | – | 26 nM | –
OC1CC(NCc2ccccc2)CCc2sccc21 (mixture of isomers) | 737 nM | 606 nM | – | 204 nM | –
COc1ccc2c(c1)CC[C@H](NCCCc1ccccc1)C[C@H]2O (relative stereo) | 167 nM | 1100 nM | – | 48 nM | 48 nM
